Measurements as given in ChEMBL document CHEMBL1275496, “In vivo pharmacodynamic target investigation for micafungin against Candida albicans and C. glabrata in a neutropenic murine candidiasis model” (Antimicrob Agents Chemother, 2008).
Values after ≈ are worked out from the molar mass of the structure shown. *1 amine or outer side, *2 acyl side, *3 side chain or, on linkers, in order; H or OH if unused. Where a SMILES comes first, the peptide text is derived from it. Bridges are numbered along the chain shown (N, C = ends). [ ]: non-standard residue; d: D form. The star is where a group is joined. hTyr(3S-OH,4S-OH,3'-OSO3H) = N[C@H](C(=O)O)[C@H](O)[C@@H](O)c1ccc(O)c(OS(=O)(=O)O)c1; Orn(4R-OH,5R-OH) = O=C([C@H](C[C@@H](O)[C@@H](O)N[*:3])N[*:1])[*:2]; Pro(3S-OH,4S-Me) = C[C@H]1CN[C@H](C(=O)O)[C@H]1O; X1 = CCCCCOc1ccc(-c2cc(-c3ccc(C(=O)*)cc3)no2)cc1; Gln(3R-OH) = NC(=O)C[C@@H](O)[C@H](N)C(=O)O; Hyp = O=C(O)[C@@H]1C[C@@H](O)CN1

What was measured:
[1] = test system: Candida albicans; test: Antifungal activity against Candida albicans isolate K1 by CLSI method; format: functional
Summary of the method: (§1)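 Broth microdilution MIC per CLSI M27-A2. Two endpoints were read against the drug-free control well: partial inhibition (M1, CLSI recommended) and complete inhibition (M2). Tests were run in duplicate on four separate occasions, and the value is the mean.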

[2] = test system: Nakaseomyces glabratus; test: Antifungal activity against Candida glabrata isolate 34341 by CLSI method; format: functional
Summary of the method: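 Broth microdilution per CLSI M27-A2. The MIC was read at partial inhibition (M1) and at complete inhibition (M2) against the drug-free control. Done in duplicate on four separate occasions and reported as the mean.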

[3] = Ratio of AUC in ICR/Swiss neutropenic mouse at static dose of 3.88 mg/kg, ip after 24 hrs to MIC for Candida glabrata isolate 33616; format: functional; details: route intraperitoneal
[4] = Ratio of AUC in ICR/Swiss neutropenic mouse at static dose of 2.18 mg/kg, ip after 24 hrs to MIC for Candida glabrata isolate 34341; format: functional; details: route intraperitoneal
[5] = test system: Nakaseomyces glabratus; test: Antifungal activity against Candida glabrata isolate 33609 by CLSI method; format: functional; summary of the method: as §1
[6] = Ratio of fAUC in ICR/Swiss neutropenic mouse at 1-Log kill dose of 4.08 mg/kg, ip after 24 hrs to MIC for Candida albicans isolate K1; format: functional; details: route intraperitoneal
[7] = Ratio of fAUC in ICR/Swiss neutropenic mouse at static dose of 1.98 mg/kg, ip after 24 hrs to MIC for Candida albicans isolate 580; format: functional; details: route intraperitoneal
[8] = test system: Candida albicans; test: Antifungal activity against Candida albicans isolate 98-17 by CLSI method; format: functional; summary of the method: as §1
[9] = Half life in Candida infected ICR/Swiss neutropenic mouse at 20 mg/kg, ip; format: ADME, organism-based; design: dose 20 mg/kg, route intraperitoneal; details: in vivo
Summary of the method: (§2)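 Single intraperitoneal micafungin doses (80, 20, 5 mg/kg in 0.2 ml, 0.15 M NaCl) given to infected neutropenic mice. Serum was taken from 3 mice per time point at 1, 2, 4, 6, 8, 12, 24 and 48 h. Drug was measured by microbiologic assay with C. albicans K1 (LLOQ 0.12 μg/ml). Noncompartmental analysis; half-life by nonlinear least squares; AUC by trapezoidal rule.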

[10] = test system: Nakaseomyces glabratus; test: Antifungal activity against Candida glabrata isolate 33609 infected in ICR/Swiss neutropenic mouse assessed as dose required for 1-log kill after 24 hrs; format: functional
Summary of the method: (§3)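 Neutropenic mice (cyclophosphamide sc 150 mg/kg day −4, 100 mg/kg day −1 and +2) infected iv by tail vein 2 h before therapy. Micafungin given ip every 24 h for 4 days at six fourfold-spaced dose levels, 0.078–80 mg/kg/24 h, 3 mice per group. Kidney CFU read at 96 h. Hill-model fit; dose giving 1 log10 below start-of-therapy burden.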

[11] = test system: Candida albicans; test: Antifungal activity against Candida albicans isolate K1 infected in ICR/Swiss neutropenic mouse assessed as dose required for 1-log kill after 24 hrs; format: functional; summary of the method: as §3
[12] = test system: Nakaseomyces glabratus; test: Antifungal activity against Candida glabrata isolate 33616 infected in ICR/Swiss neutropenic mouse assessed as dose required for 1-log kill after 24 hrs; format: functional; summary of the method: as §3
[13] = (§4) Cmax in Candida infected ICR/Swiss neutropenic mouse at 20 mg/kg, ip; format: ADME, organism-based; design: dose 20 mg/kg, route intraperitoneal; details: ICR/Swiss, in vivo; summary of the method: as §2
[14] = test system: Mus musculus; test: as §4; format: ADME, organism-based; design: dose 20 mg/kg, route intraperitoneal; details: in vivo; summary of the method: as §2
[15] = test system: Candida albicans; test: Fungistatic activity against Candida albicans isolate K1 infected in ICR/Swiss neutropenic mouse after 24 hrs; format: functional
Summary of the method: (§5)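 Neutropenic female ICR/Swiss mice received cyclophosphamide sc at 150 mg/kg on day −4, 100 mg/kg on day −1 and 100 mg/kg on day +2. Mice were infected iv via the tail vein, and ip micafungin in 0.15 M NaCl started 2 h later. Six dose levels from 0.078 to 80 mg/kg/24 h were given q24h for 4 days, 3 mice per dose. Kidney CFU were counted at 96 h. The static dose was derived from a sigmoid Emax (Hill) fit.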

[16] = Cmax in Candida infected ICR/Swiss neutropenic mouse at 80 mg/kg, ip; format: ADME, organism-based; design: dose 80 mg/kg, route intraperitoneal; details: in vivo; summary of the method: as §2
[17] = Cmax in Candida infected ICR/Swiss neutropenic mouse at 5 mg/kg, ip; format: ADME, organism-based; design: dose 5 mg/kg, route intraperitoneal; details: in vivo; summary of the method: as §2
[18] = Ratio of fAUC in ICR/Swiss neutropenic mouse at 1-Log kill dose of 10.4 mg/kg, ip after 24 hrs to MIC for Candida albicans isolate 98-210; format: functional; details: route intraperitoneal
[19] = test system: Candida albicans; test: Antifungal activity against Candida albicans isolate 98-210 by CLSI method; format: functional; summary of the method: as §1
[20] = Ratio of AUC in ICR/Swiss neutropenic mouse at static dose of 3.76 mg/kg, ip after 24 hrs to MIC for Candida glabrata isolate 570; format: functional; details: route intraperitoneal
[21] = Ratio of AUC in ICR/Swiss neutropenic mouse at 1-Log kill dose of 6.70 mg/kg, ip after 24 hrs to MIC for Candida glabrata isolate 570; format: functional; details: dose 6.7 mg/kg; route intraperitoneal
[22] = test system: Nakaseomyces glabratus; test: Fungistatic activity against Candida glabrata isolate 33616 infected in ICR/Swiss neutropenic mouse after 24 hrs; format: functional; summary of the method: as §5
[23] = Ratio of fAUC in ICR/Swiss neutropenic mouse at 1-Log kill dose of 4.60 mg/kg, ip after 24 hrs to MIC for Candida albicans isolate 98-17; format: functional; details: dose 4.6 mg/kg; route intraperitoneal
[24] = test system: Nakaseomyces glabratus; test: Fungistatic activity against Candida glabrata isolate 34341 infected in ICR/Swiss neutropenic mouse after 24 hrs; format: functional; summary of the method: as §5
[25] = Ratio of fAUC in ICR/Swiss neutropenic mouse at 1-Log kill dose of 5.46 mg/kg, ip after 24 hrs to MIC for Candida glabrata isolate 5592; format: functional; details: route intraperitoneal
[26] = Ratio of AUC in ICR/Swiss neutropenic mouse at static dose of 0.90 mg/kg, ip after 24 hrs to MIC for Candida glabrata isolate 5376; format: functional; details: dose 0.9 mg/kg; route intraperitoneal
[27] = Ratio of AUC in ICR/Swiss neutropenic mouse at static dose of 0.06 mg/kg, ip after 24 hrs to MIC for Candida glabrata isolate 32930; format: functional; details: route intraperitoneal
[28] = Half life in Candida infected ICR/Swiss neutropenic mouse at 5 mg/kg, ip; format: ADME, organism-based; design: dose 5 mg/kg, route intraperitoneal; details: in vivo; summary of the method: as §2
[29] = Ratio of AUC in ICR/Swiss neutropenic mouse at static dose of 0.41 mg/kg, ip after 24 hrs to MIC for Candida glabrata isolate 33609; format: functional; details: route intraperitoneal
[30] = Ratio of fAUC in ICR/Swiss neutropenic mouse at 1-Log kill dose of 2.0 mg/kg, ip after 24 hrs to MIC for Candida glabrata isolate 5376; format: functional; details: route intraperitoneal
[31] = Ratio of fAUC in ICR/Swiss neutropenic mouse at static dose of 2.84 mg/kg, ip after 24 hrs to MIC for Candida albicans isolate K1; format: functional; details: route intraperitoneal
[32] = test system: Nakaseomyces glabratus; test: Antifungal activity against Candida glabrata isolate 513 by CLSI method; format: functional; summary of the method: as §1
[33] = Ratio of fAUC in ICR/Swiss neutropenic mouse at 1-Log kill dose of 3.77 mg/kg, ip after 24 hrs to MIC for Candida glabrata isolate 35315; format: functional; details: route intraperitoneal
[34] = test system: Nakaseomyces glabratus; test: Fungistatic activity against Candida glabrata isolate 570 infected in ICR/Swiss neutropenic mouse after 24 hrs; format: functional; summary of the method: as §5

## CCCCCOc1ccc(-c2cc(-c3ccc(C(=O)N[C@H]4C[C@@H](O)[C@@H](O)NC(=O)[C@@H]5[C@@H](O)[C@@H](C)CN5C(=O)[C@H]([C@H](O)CC(N)=O)NC(=O)[C@H]([C@H](O)[C@@H](O)c5ccc(O)c(OS(=O)(=O)O)c5)NC(=O)[C@@H]5C[C@@H](O)CN5C(=O)[C@H]([C@@H](C)O)NC4=O)cc3)no2)cc1 [MICAFUNGIN] (X1-[Orn(4R-OH,5R-OH)]T[Hyp][hTyr(3S-OH,4S-OH,3'-OSO3H)][Gln(3R-OH)][Pro(3S-OH,4S-Me)]; lactam 1-C)
[1]
  MIC: 0.03 µg/mL (≈ 0.0236 µM)
  MIC50: 0.016 µg/mL (≈ 0.0126 µM)
[2]
  MIC: 0.12 µg/mL (≈ 0.0945 µM)
  MIC50: 0.06 µg/mL (≈ 0.0472 µM)
[3]
  RatioAUC/MIC: 428
[4]
  RatioAUC/MIC: 1003
[5]
  MIC: 0.016 µg/mL (≈ 0.0126 µM)
  MIC50: 0.016 µg/mL (≈ 0.0126 µM)
[6]
  fAUC/MIC: 18.8
[7]
  fAUC/MIC: 19.6
[8]
  MIC: 0.06 µg/mL (≈ 0.0472 µM)
  MIC50: 0.03 µg/mL (≈ 0.0236 µM)
[9]
  half-life: 13 h
[10]
  Activity: 1.4 mg/kg
[11]
  Activity: 4.08 mg/kg
[12]
  Activity: 7.89 mg/kg
[13]
  Cmax: 28000 ng/mL
[14]
  Cmax: 28000 ng/mL
[15]
  Activity: 2.84 mg/kg
[16]
  Cmax: 53000 ng/mL
[17]
  Cmax: 7000 ng/mL
[18]
  fAUC/MIC: 46
[19]
  MIC: 0.03 µg/mL (≈ 0.0236 µM)
  MIC50: 0.016 µg/mL (≈ 0.0126 µM)
[20]
  RatioAUC/MIC: 6933
[21]
  RatioAUC/MIC: 12066
[22]
  Activity: 3.88 mg/kg
[23]
  fAUC/MIC: 10.6
[24]
  Activity: 2.18 mg/kg
[25]
  fAUC/MIC: 25
[26]
  RatioAUC/MIC: 3571
[27]
  RatioAUC/MIC: 236
[28]
  half-life: 7.5 h
[29]
  RatioAUC/MIC: 753
[30]
  fAUC/MIC: 19.7
[31]
  fAUC/MIC: 13
[32]
  MIC: 0.03 µg/mL (≈ 0.0236 µM)
  MIC50: 0.016 µg/mL (≈ 0.0126 µM)
[33]
  fAUC/MIC: 4.33
[34]
  Activity: 3.76 mg/kg
